Screening results: PubChem BioAssay, several laboratories
Shown are actives, neighbours in structure and some others; about 5.7% of the full set was active somewhere.
T cruzi repl: T. cruzi replication inhibition. T. cruzi beta-gal in NIH3T3, luminescence, 90 h. inhibition, % (concentration not given with the values). 300,000 tested, 1.4% active. AID 1885;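 active means mean inhibition across valid replicates above about 55%, limit read from the data; inconclusive means mean below that limit but half or more replicates reach it; inactive means mean below it, under half of replicates reach it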;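 further: signal also drops with host cell toxicity which is not excluded here; higher percent means less beta-gal luminescence so fewer parasites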
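System: mouse NIH/3T3 fibroblasts infected with β-gal-expressing T. cruzi Tulahuen C4 / Input: NIH/3T3 cells, 5,000 per well / Buffer or medium: Low-serum DMEM with 2% FBS / Probe or stimulus: 5000 reporter trypomastigotes per well / Schedule: ≥90 h infection period, 3 h prior cell attachment / Measured by: GalScreen luminescence, 60 min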
SKKanGAS inh: SKKanGAS growth inhibition | S. pyogenes SKKanGAS, kanamycin growth, BacTiter-Glo, 6 h | inhibition, % at 7.5 µM | 300,000 tested, 1.3% active | AID 1662;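 active means mean replicate score, as percent of positive control median, at least 50; inconclusive means mean below 50 but one replicate at or above 50; inactive means mean and every replicate below 50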;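 further: strain carries kanamycin resistance gene driven by streptokinase promoter and grows in 40 µg/ml kanamycin; loss of luminescence reflects streptokinase promoter inhibition or plain growth inhibition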
Beta cell apopt: beta cell apoptosis inhibition | INS-1E cytokine-induced death, ATP luminescence, 48 h; percent of positive-control rescue, neutral wells zero | protection from apoptosis, % (no concentration beside the values) | 300,000 tested, 0.8% active | AID 435005;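 active means Every replicate reaches about 75%, or at least half do and their mean reaches it too, limit read from the data; inconclusive means At least half of replicates reach the limit but their mean does not; inactive means Under half of replicates reach the limit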;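 further: higher means more ATP so stronger rescue from cytokine killing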
Mdm2-MdmX inh: inhibitors of human Mdm2/MdmX interaction; O15151+Q00987; SaOS-2 split-luciferase Mdm2/MdmX complementation, luminescence; inhibition, % at 8 µM; 330,000 tested, 3% active; AID 485346;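 active means inhibition of at least 50% at 8 µM in the primary screen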
CSC inhib: blocks cancer stem cells; cancer stem cell-like cells viability, luminescence; inhibition, % at 7.5 µM; 300,000 tested, 1.1% active; AID 2717; in the data active means inhibition above about 75%; inconclusive means no clear call, values can overlap the other calls; tested in HMLE shEcad cells
Calb FLC: C. albicans growth modulation with fluconazole; growth inhibition, % (test concentration not listed); AID 1979; 300,000 tested, 0.57% active; C. albicans CaCi-2 + fluconazole, Alamar Blue growth, 48 h;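 active means growth inhibition above about 58% in most replicates, limit read from the data, passing the limit was not always enough; inconclusive means exactly half the replicates above a set limit; inactive means most replicates below a set limit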;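 further: all wells also contain fluconazole at 8 µg/ml as a sub-toxic cotreatment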
Large screens that a line does not name were inactive.

O=C(CCCn1cnc([N+](=O)[O-])n1)Nc1cc(Cl)ccc1O	none
COC(=O)c1ccc(NC(=O)c2cccnc2)cc1	Beta cell apopt 109.6
COc1ccc2oc(C(=O)OCc3nnc(-c4ccccc4)o3)c(C)c2c1	none
CCc1nnc(NS(=O)(=O)c2ccc(NCc3cc(Cl)cc(Cl)c3O)cc2)s1	SKKanGAS inh 54
O=C(Nc1ccc(NC(=O)c2cccc([N+](=O)[O-])c2)cc1)c1cccc([N+](=O)[O-])c1	none
O=C(COC(=O)C1CC2CCCC(C1)C2=O)NC1CCCCC1 (configuration not stated)	none (no result: T cruzi repl, SKKanGAS inh, CSC inhib, Calb FLC)
COc1ccc(CNC(=O)CN2C(=O)NC3(CCCCCCC3)C2=O)cc1	none (no result: T cruzi repl, SKKanGAS inh, Calb FLC)
CCSc1nnc(-c2ccc(C)cc2)c2ccccc12	Calb FLC 93
CCCCc1ccc(N=N/C(C(=O)Nc2ccc(NC(C)=O)cc2OC)=C(/C)O)cc1	CSC inhib 80
O=C(Nc1ccccc1)c1ccc(N2CCN(c3ccccc3)CC2)c(S(=O)(=O)N2CCOCC2)c1	T cruzi repl 56
O=C1c2cccc3cc([N+](=O)[O-])cc(c23)C(=O)N1c1ccccc1O	T cruzi repl 58 (no result: Beta cell apopt)
CCn1cc(C(=O)NCCCN2CCC(C)CC2)c(=O)c2cc(S(=O)(=O)N(C)C3CCCCC3)ccc21	none
COc1cc(CNS(=O)(=O)c2ccc3c(c2)CC(C)N3C(C)=O)cc(OC)c1OC (configuration not stated)	none (no result: Beta cell apopt)
COc1ccc(NC(=O)C(C)N2CCN(C)CC2)cc1 (configuration not stated)	none
COc1ccc(CNC(=O)Cn2nc(C)c3c(C)n(-c4ccc(C)cc4)nc3c2=O)cc1OC	none
CNc1ccccc1C(C)(C)c1cn(-c2ccc([N+](=O)[O-])cc2)nn1	none
O=C(COC(=O)c1ccccc1O)Nc1cc([N+](=O)[O-])ccc1Cl	none
Cc1c(C(=O)OC(C)CCN(C)C)oc2ccccc12 (configuration not stated)	T cruzi repl 57
COc1ccc(C)cc1NC(=O)C1CCC(CNc2c(N3CCOCC3)c(=O)c2=O)CC1 (configuration not stated)	none
CC1=NN(c2nc3ccccc3[nH]2)C(=O)/C1=C/N(C)C	Beta cell apopt 113, CSC inhib 91 (no result: T cruzi repl, SKKanGAS inh)
CC(=O)c1ccc(C(=O)Nc2ccc(N3CCOCC3)cc2)cc1	none
CCCCc1ccc(NC(=S)NCc2cccc(OC)c2)cc1	T cruzi repl 56
NC(=O)C1CCN(C(=O)CCSCc2ccc(Cl)c(Cl)c2)CC1	none
COc1ccc(-c2nc(-c3ccccc3)nc(N3CCN(C)CC3)c2C#N)cc1	none (no result: Beta cell apopt)
Cc1nnc(SCC2=C(C(=O)O)N3C(=O)C(NC(=O)Cn4nc(C(F)F)cc4C)C3SC2)s1 (configuration not stated)	SKKanGAS inh 112
CCCOc1ccc(NC(=O)OC2CCN(C)CC2)cc1	T cruzi repl 54.6
O=C1/C(=C/c2ccncc2)SC(=S)N1Nc1ccccc1	none
Cc1nn2c(-c3ccc(S(=O)(=O)N4CCN(C)CC4)o3)nnc2c2ccccc12	none
O=C(Nc1ccc(Br)cc1)Nn1cnnc1	none
Cc1nn(-c2nc3ccccc3[nH]2)c(N)c1-c1ccc(Cl)cc1	SKKanGAS inh 68.0 (no result: T cruzi repl)
CC(C)(C)c1nnc(NC(=O)CCS(=O)(=O)c2ccccc2)s1	Calb FLC 93 (no result: Beta cell apopt)
O=C(CCS(=O)(=O)Cc1ccccc1)Nc1nnc(C(F)(F)F)s1	Calb FLC 83 (no result: CSC inhib)
CCOc1cccc(C2C(C#N)=C(N)Oc3cc(C)[nH]c(=O)c32)c1OCC (configuration not stated)	none
COc1ccc(OCc2cc(=O)c3ccc4c(c3o2)C=CC(C)(C)O4)cc1OC	none (no result: T cruzi repl, SKKanGAS inh, Calb FLC)
Cc1cc(NC(=O)CN(C)CC(=O)Nc2ccc(Cl)cc2)no1	none (no result: T cruzi repl, SKKanGAS inh, Calb FLC)
CCOc1ccc(-c2c(C#N)c(N)nc3sc(C(=O)c4ccccc4)c(N)c23)cc1	none
CC(C)(C)c1ccc(Oc2ccc(NC(=O)C3CC=CCC3C(=O)O)cc2)cc1 (configuration not stated)	CSC inhib 79.8
COc1cc(C(=O)NCCN2C(=O)S/C(=C\c3ccc(F)cc3)C2=O)ccc1OCC(=O)N1CCOCC1	none
C=C(C(=O)c1ccccc1)C(C)C(=C)C(=O)c1ccccc1	Beta cell apopt 117, CSC inhib 82 (no result: Mdm2-MdmX inh)
O=C(CCOc1ccccc1)Nc1nnc(-c2ccc3c(c2)OCCO3)o1	none
CC(C)CN(C(=O)COC(=O)CSc1ccc([N+](=O)[O-])cc1)C1CCS(=O)(=O)C1 (configuration not stated)	none
COC(=O)c1c(NC(=O)Cn2cnc([N+](=O)[O-])n2)sc2c1CCC(C)C2 (configuration not stated)	T cruzi repl 58
COc1ccc2c(c1)c(CC(=O)Nc1cccc(S(N)(=O)=O)c1)c(C)n2C(=O)c1ccc(Cl)cc1	SKKanGAS inh 86
Cc1c(Cl)ccc2c(C(=O)Nc3cc(C(C)(C)C)on3)cc(-c3ccccn3)nc12	T cruzi repl 61, SKKanGAS inh 62 (no result: Beta cell apopt)
COc1ccc(OCC(=O)NNC(=S)NC(=O)c2ccc(Br)o2)cc1	SKKanGAS inh 71 (no result: CSC inhib)
CCCOc1ccc(C(=O)C(CN2CCCC2)c2ccccc2)cc1 (configuration not stated)	CSC inhib 101.1 (no result: Mdm2-MdmX inh)
COc1ccccc1NS(=O)(=O)c1ccc(N/N=C/c2c(C)nn(-c3ccccc3)c2N2CCCC2)c([N+](=O)[O-])c1	T cruzi repl 66
CC(=O)Nc1ccccc1/C=C/c1ccc2c(C)cc(C)c(O)c2n1	Calb FLC 109
COc1ccc(C(CC(=O)O)c2ccc3c(c2)OCO3)cc1 (configuration not stated)	none
COc1ccc(NC(=O)c2cc(-c3ccncc3)nc3ccccc23)c(OC)c1	none (no result: T cruzi repl, SKKanGAS inh, CSC inhib, Calb FLC)
CN(C)Cc1ccccc1C(O)(c1ccccc1)c1ccccc1	none
CCn1cnc2c(Nc3cccc(Cl)c3)nc(C#N)nc21	none (no result: T cruzi repl, SKKanGAS inh, Calb FLC)
Fc1ccc(C2Nc3cccc4cccc(c34)N2)cc1	none
COc1ccc(Cl)cc1NC(=S)NCCC(c1ccccc1)c1ccccc1	T cruzi repl 56, Calb FLC inconclusive
O=C(CN(Cc1ccco1)Cc1ccco1)Nc1cc(S(=O)(=O)N2CCCCC2)ccc1Cl	Beta cell apopt 101 (no result: T cruzi repl, SKKanGAS inh, CSC inhib, Calb FLC)
O=c1cc(N2CCCCC2)c(-c2ccccc2)nn1Cc1cccc(Cl)c1	SKKanGAS inh 52.4, CSC inhib 88.3 (no result: Beta cell apopt)
COc1ccc(C(CNC(=O)c2cc3ccccc3cc2O)N2CCOCC2)cc1 (configuration not stated)	none
Cc1c(C(=O)NN2CCCCC2)nn(-c2ccc(Cl)cc2Cl)c1-c1ccc(I)cc1	T cruzi repl 55, CSC inhib 101 (no result: Mdm2-MdmX inh, Calb FLC)
